Results gathered from unrelated publications.
Each line is one published result; the experiments were not run side by side.
Target: Proto-oncogene tyrosine-protein kinase ROS (ROS1, Homo sapiens, UniProt P08922)

CN(CCCC(F)(F)F)c1nccc(-c2cnn3ncccc23)n1  remaining binding (binding; 1 µM): 79%
Nc1ncc2c(n1)-c1c([nH]c3ccc(C#CC4CC4)cc13)CCCC2  remaining binding (binding, competition with immobilised ligand; 1 µM): 99%
O=C(Nc1cccnn1)N1CCC(=Cc2cccc(Oc3ccc(C(F)(F)F)cn3)c2)CC1  remaining binding (cell-free assay, competition with immobilised ligand; 1 µM): 80%
O=C(Nc1c[nH]nc1C(=O)NC1CCNCC1)c1cc(F)cc(F)c1  remaining binding (binding, competition with immobilised ligand; 1 µM): 100%
N#CC1(c2ccccn2)CCN(Cc2cc(C(=O)N3CCCC3)c(=O)n3ccccc23)CC1  remaining binding (cell-free assay, competition with immobilised ligand; 1 µM): 97%
CN(c1nccc(-c2cnn3ncccc23)n1)C1CC1  remaining binding (binding; 1 µM): 100%
C=CC(=O)N1CCC(C(=O)NCC(=O)N2CCN(c3nc(-c4cnc(N)nc4C(F)F)nc(N4CCOCC4)n3)CC2)CC1  remaining binding (binding, competition with immobilised ligand; 1 µM): 87%
N[C@@H]1CCN(c2nccc(-c3cnn4ncccc34)n2)C1  remaining binding (binding; 1 µM): 72%
CCN1CCN(Cc2ccc(C(=O)Nc3ccc(C)c(Oc4ccc5c(c4)CC(=O)N5)c3)cc2C(F)(F)F)CC1  remaining binding (binding, competition with immobilised ligand; 1 µM): 100%
COc1cnc(Nc2cccc(S(N)(=O)=O)c2)nc1N1CCN(c2ccccc2)CC1  remaining binding (binding, competition with immobilised ligand; 1 µM): 99%
CC1CCCN1c1nccc(-c2cnn3ncccc23)n1 (stereo not shown)  remaining binding (binding; 1 µM): 100%
Cc1cnc(Nc2ccc(C(=O)N3CCC(N4CCCC4)CC3)cc2)nc1-c1cc2ccccc2s1  remaining binding (binding, competition with immobilised ligand; 1 µM): 31%
CN(C)c1nccc(-c2cnn3ncccc23)n1  remaining binding (binding; 1 µM): 100%
O=C(c1ccc(Nc2ncc(Cl)c(-c3ccc(Cl)s3)n2)cc1)N1CCC(N2CCCC2)CC1  remaining binding (binding, competition with immobilised ligand; 1 µM): 37%
O=S(=O)(NC1CCC(c2cc(F)ccc2F)(S(=O)(=O)c2ccc(Cl)cc2)CC1)C(F)(F)F (stereo not shown)  remaining binding (cell-free assay, competition with immobilised ligand; 1 µM): 100%
O=C(c1ccc(Nc2ncc(Cl)c(-c3cc4ccccc4s3)n2)cc1)N1CCC(N2CCCC2)CC1  remaining binding (binding, competition with immobilised ligand; 1 µM): 31%
CNCc1ccccc1-c1csc([C@@H](C)Nc2nc(C)nc3cc(OC)c(OC)cc23)c1  remaining binding (cell-free assay, competition with immobilised ligand; 1 µM): 84%
C[C@H]1CCN(c2nccc(-c3cnn4ncccc34)n2)C1  remaining binding (binding; 1 µM): 91%
CC(=O)C1=C(C)N(c2cccc(C(F)(F)F)c2)C(=O)N[C@@H]1c1ccc(C#N)nc1  remaining binding (cell-free assay, competition with immobilised ligand; 1 µM): 100%
C[C@@H](c1ccc(-n2cnc3c(N)ncnc32)cc1)N1CCc2nn(C)c(Cc3ccccc3)c2C1=O  remaining binding (binding, competition with immobilised ligand; 0.1 µM): 100%
CN(C)c1nccc(-c2cnc3ncccn23)n1  remaining binding (binding; 1 µM): 71%
O=C(Nc1cccnn1)N1CC(C/C=C/c2cncc(Oc3ccc(C(F)(F)F)cn3)n2)C1  remaining binding (cell-free assay, competition with immobilised ligand; 1 µM): 100%
